Source: PubChem BioAssay
Compounds with a hit are over-represented: about 3.6% of the library has one in this group of screens.
IMP-1 inhibitor: inhibitors of Pseudomonas aeruginosa IMP-1 metallo-beta-lactamase | purified IMP-1, nitrocefin hydrolysis, epi-absorbance fluorescence | inhibition, % at 5.6 µM | 290,000 compounds, 0.45% hits;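 active = inhibition above the mean plus 3 SD of all compounds in the same screening run, cut at about 4.5% in these data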
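System – purified recombinant IMP-1 beta-lactamase · Input – IMP-1 dispensed at 0.2 nM · Timing – 15 min preincubation plus 25 min reaction at 25 °C · Signal – Epi-absorbance fluorescence, 480 nm excitation, 530 nm emission · Measure – percent IMP-1 inhibition derived from blank-referenced optical density · Controls – Enzyme-plus-DMSO low control, enzyme-free DMSO high control · Replication – singlicate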
PAFAH2 FP inh: PAFAH2 (human) inhibition; Q99487; recombinant PAFAH2, FP-rhodamine activity probe, fluorescence polarization; inhibition, % at 3.39 µM; 340,000 compounds, 0.99% hits; AID 492956;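 active = inhibition above the mean over all tested compounds plus 3 SD, cut at about 30% in these data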;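 also: inhibitors block probe labeling of enzyme so polarization drops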
PAFAH1B2 FP inh: inhibitors of human PAFAH1B2; recombinant PAFAH1B2, FP-rhodamine activity probe, fluorescence polarization; AID 492953; inhibition, % at 3.39 µM; P68402; 340,000 compounds, 1.2% hits;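 active = inhibition above the mean of all tested compounds plus 3 SD, cut at about 24% in these data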
PAFAH1B3 inh: inhibitors of human PAFAH1B3; 340,000 compounds, 0.28% hits; Q15102; recombinant PAFAH1B3, FP-rhodamine probe, fluorescence polarization; inhibition, % at 3.39 µM;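 active = inhibition above the screen-wide average of all tested compounds plus 3 SD, cut at about 25% in these data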
Target sequence (Q15102 whole entry, looked up): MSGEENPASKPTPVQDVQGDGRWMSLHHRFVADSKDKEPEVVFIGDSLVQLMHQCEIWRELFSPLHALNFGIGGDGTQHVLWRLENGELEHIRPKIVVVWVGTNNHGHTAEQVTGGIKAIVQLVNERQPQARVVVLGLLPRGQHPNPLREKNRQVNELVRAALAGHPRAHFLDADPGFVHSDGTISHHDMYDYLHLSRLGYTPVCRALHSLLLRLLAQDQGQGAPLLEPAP
pPAFAH FP inh: pPAFAH (human) enzyme inhibition; 330,000 compounds, 1.5% hits; recombinant pPAFAH, FP-rhodamine probe fluorescence polarization; inhibition, % at 3.39 µM;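 active = inhibition above the mean inhibition across the screen plus 3 SD, cut at about 25% in these data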;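 also: inhibitors block binding of the rhodamine activity-based probe so polarization drops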
Target sequence (Q13093 whole entry, looked up): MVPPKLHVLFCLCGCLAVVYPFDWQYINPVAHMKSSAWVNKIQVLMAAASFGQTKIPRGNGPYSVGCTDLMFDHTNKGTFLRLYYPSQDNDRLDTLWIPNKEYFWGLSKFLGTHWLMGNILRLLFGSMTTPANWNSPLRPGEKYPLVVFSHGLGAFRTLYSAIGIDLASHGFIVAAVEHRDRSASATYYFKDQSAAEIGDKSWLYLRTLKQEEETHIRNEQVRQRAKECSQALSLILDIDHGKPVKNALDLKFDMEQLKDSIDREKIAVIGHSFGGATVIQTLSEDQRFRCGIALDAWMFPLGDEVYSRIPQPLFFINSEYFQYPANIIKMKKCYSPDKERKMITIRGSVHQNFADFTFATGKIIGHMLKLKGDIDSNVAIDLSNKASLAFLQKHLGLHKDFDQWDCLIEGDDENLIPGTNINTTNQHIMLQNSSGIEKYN
VIM-2 inhibitor: blocks Pseudomonas aeruginosa VIM-2 metallo-beta-lactamase. purified VIM-2, nitrocefin hydrolysis, epi-absorbance fluorescence. inhibition, % at 5.6 µM. 290,000 compounds, 0.89% hits. AID 1527;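 active = inhibition above the mean of all tested compounds plus 3 SD, cutoff set per screening run, cut at about 7.5% in these data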;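 also: red hydrolysis product quenches plate fluorescence so inhibitors raise well fluorescence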
Large screens that a line does not name were inactive.

O=C(N/N=C/c1ccc(OC(=O)c2cccc(Br)c2)cc1)c1cccnc1	IMP-1 inhibitor 9.7
C[C@H]1CN([C@@H](C)CO)C(=O)c2cc(NS(=O)(=O)c3ccc(F)cc3)ccc2O[C@H]1CN(C)S(=O)(=O)c1cn(C)cn1	pPAFAH FP inh 27.9 (no result: IMP-1 inhibitor, VIM-2 inhibitor)
C[C@H](CO)N1C[C@H](C)[C@@H](CN(C)S(=O)(=O)c2cn(C)cn2)Oc2ccc(NS(=O)(=O)c3ccccc3)cc2C1=O	none (no result: IMP-1 inhibitor, VIM-2 inhibitor)
CC(=O)c1cccc(NC(=O)NCCc2ccc(Cl)cc2)c1	PAFAH1B2 FP inh 27
Cc1noc(C)c1COc1ccccc1C(=O)N(C)Cc1ccco1	none (no result: IMP-1 inhibitor, VIM-2 inhibitor)
CC(C)C(=O)NC(c1ccc(Cl)cc1Cl)c1ccc2cccnc2c1O (configuration not stated)	pPAFAH FP inh 26
Cc1cc2nc3ccc(N(C)C)cc3nc2cc1N	PAFAH2 FP inh 46.0, PAFAH1B2 FP inh 31.3, PAFAH1B3 inh 31.8, pPAFAH FP inh 31.7 (no result: IMP-1 inhibitor, VIM-2 inhibitor)
CCN(CC)S(=O)(=O)c1cccc(-c2csc(C)n2)c1	none
O=C1c2nccnc2C(=O)N1Cc1ccccc1	none (no result: IMP-1 inhibitor, pPAFAH FP inh, VIM-2 inhibitor)
O=C(COc1cc2oc(=O)c3c(c2cc1Cl)CCC3)N1C[C@H]2C[C@@H](C1)c1cccc(=O)n1C2	VIM-2 inhibitor 11
COc1ccc(NS(=O)(=O)c2cccc(C(=O)N3CCC3)c2)cc1	none (no result: IMP-1 inhibitor, VIM-2 inhibitor)
CC(Oc1ccc(Cl)cc1)C(=O)NNC(=S)NC(=O)c1ccco1 (configuration not stated)	PAFAH1B2 FP inh 26
Cc1csc(=O)n1CCC(=O)OCC(=O)N(CC(C)C)c1c(N)n(Cc2ccccc2)c(=O)[nH]c1=O	pPAFAH FP inh 26
O=S(=O)(Nc1ccc(-c2cn3c(n2)SCC3)cc1)c1ccccc1F	none
COc1ccccc1NS(=O)(=O)c1ccc(NC(=O)c2ccncc2)cc1	none
O=C(c1cc(-c2ccco2)on1)N1CCCc2ccccc21	pPAFAH FP inh 25.2
COc1ccc(S(=O)(=O)N(C)C[C@H]2Oc3c(NS(=O)(=O)c4ccc(F)cc4)cccc3C(=O)N([C@H](C)CO)C[C@@H]2C)cc1	none (no result: IMP-1 inhibitor, VIM-2 inhibitor)
O=C(COC(=O)c1ccccc1NS(=O)(=O)c1cc([N+](=O)[O-])ccc1Cl)c1ccccc1	none (no result: PAFAH2 FP inh, PAFAH1B2 FP inh, PAFAH1B3 inh)
O=C1C(Cl)=C(NCCN2CCCCC2)C(=O)c2ccccc21	PAFAH1B3 inh 29
O=C(Cc1ccc(Cl)cc1)Nc1ccc(Br)cn1	none
Cc1cc(C)c2c(n1)sc1c(N3CCN(CCO)CC3)ncnc12	VIM-2 inhibitor 12
NC(=O)NC(=O)COC(=O)c1cccc(S(=O)(=O)N2CCCCCC2)c1	PAFAH1B2 FP inh 27
CCN(C(=O)c1cccc(S(=O)(=O)N(C)C)c1)C12CC3CC(CC(C3)C1)C2	none
COC(=O)c1cc(NCc2ccccc2F)ccc1N1CCOCC1	IMP-1 inhibitor 15.0
COc1cccc(-c2nc(C(=O)NCCCN3CCOCC3)cc3c2[nH]c2ccccc23)c1	VIM-2 inhibitor 8.2
O=C1C=CC(=O)c2c(O)c(CO)c(CO)c(O)c21	PAFAH2 FP inh 68, PAFAH1B2 FP inh 25, PAFAH1B3 inh 50 (no result: IMP-1 inhibitor, pPAFAH FP inh, VIM-2 inhibitor)
O=C(CNC(=O)c1ccccc1)NCCc1ccc(O)c(O)c1	none
Cc1cccc(NC(=O)COc2ccccc2C(=O)NC(C)c2ccccc2)c1 (configuration not stated)	none
CCSc1nc(N)c(C#N)c(-c2ccco2)c1C#N	IMP-1 inhibitor 4.5
NC(=O)CSc1nnc(NC(=O)C23CC4CC(CC(C4)C2)C3)s1	PAFAH1B2 FP inh 28
Cc1cccc(CS(=O)(=O)Cc2ccc(C(=O)NCc3ccco3)o2)c1	pPAFAH FP inh 25
Cc1ccc(S(=O)(=O)NCC(=O)OCC(=O)N2CC(C)OC(C)C2)cc1 (configuration not stated)	none (no result: IMP-1 inhibitor, VIM-2 inhibitor)
Cc1cccc(NS(=O)(=O)c2ccc(OCC(=O)N3CCCC3)cc2)c1	pPAFAH FP inh 34.1
N#Cc1cccc(NC(=O)CSc2n[nH]c(=O)[nH]c2=O)c1	none
O=C(NC1CCCCC1)C1CCN(S(=O)(=O)c2cccs2)CC1	IMP-1 inhibitor 4.8
Cc1cc(C(=O)COC(=O)C2=NNC(=O)CC2)c(C)n1-c1ccc(OC(F)F)cc1	none
Cc1ccc(CCNC(=O)C2CCC(=O)N2Cc2ccc(F)cc2)cc1 (configuration not stated)	none
COc1ccc([C@H]2CC(=O)C=C(c3ccnc4ccc(Cl)cc34)C2)cc1	none (no result: IMP-1 inhibitor, VIM-2 inhibitor)
CCOc1ccc(NS(=O)(=O)c2ccc3c(c2)N(C(C)=O)CCS3)cc1	pPAFAH FP inh 32
COc1cc(/C=C/c2ccc3c(Br)cc(Br)c(O)c3n2)ccc1O	pPAFAH FP inh 34
Cn1cc(/C=C2/SC(=O)N(CC(=O)Nc3ccc4c(c3)OCO4)C2=O)c2ccccc21	none
Cc1cccn2c(=O)c3cc(C(=O)N4COCC4(C)C)sc3nc12	none
CCN(Cc1nc2cc(Cl)ccc2c(=O)[nH]1)C(=O)c1nn(C)c(=O)c2ccccc12	none (no result: IMP-1 inhibitor, VIM-2 inhibitor)
CCN1CCN(S(=O)(=O)c2ccc(Cl)c(C(=O)N(C)Cc3ccc(C(C)(C)C)cc3)c2)CC1	none (no result: IMP-1 inhibitor, pPAFAH FP inh, VIM-2 inhibitor)
COc1ccc(Cn2nnnc2CN(Cc2cc3cc(C)ccc3[nH]c2=O)C2CCCC2)cc1	PAFAH1B2 FP inh 26
O=S(=O)(Nc1ccc(Cc2ccncc2)cc1)c1ccc(Br)s1	pPAFAH FP inh 26
COc1ccc2c(c1)C(C)(CCN)C(=O)N2C (configuration not stated)	none (no result: IMP-1 inhibitor, VIM-2 inhibitor)
COc1ccc(-c2cc(C(=O)Nc3cc(Br)ccc3O)no2)cc1	IMP-1 inhibitor 52.4
O=C(Nc1cccc2ccccc12)N(CCO)C1CCS(=O)(=O)C1 (configuration not stated)	none
Cc1[nH]c2ccccc2c1CCC(N)=O	none
Cn1ccnc1SCc1ccc(Cl)cc1Cl	none
CCOc1ccc(/C=C2\SC(=S)N(C(C(=O)O)c3ccccc3)C2=O)cc1OC (configuration not stated)	none
CCOC1=C(C#N)CC2(CC1)c1ccccc1-c1ccccc12	none (no result: IMP-1 inhibitor, pPAFAH FP inh, VIM-2 inhibitor)
CC(C)c1ccc(S(=O)(=O)N2CCC(C(=O)N3CCN(c4cccc(Cl)c4)CC3)CC2)cc1	none (no result: IMP-1 inhibitor, pPAFAH FP inh, VIM-2 inhibitor)
COc1ccc2c(CC(=O)OCC(=O)c3ccc(F)cc3)coc2c1	IMP-1 inhibitor 5.3
Cc1ccc(OC(C)C(=O)Nc2ncc(Cl)cc2Cl)c([N+](=O)[O-])n1 (configuration not stated)	none (no result: IMP-1 inhibitor, VIM-2 inhibitor)
CN(Cc1ccccc1)C(=O)COC(=O)COc1ccc(C#N)cc1	pPAFAH FP inh 33
COc1cccc(C(=O)OCC(=O)Nc2ccc3c(c2)OCCO3)c1	PAFAH2 FP inh 76, pPAFAH FP inh 28 (no result: IMP-1 inhibitor, VIM-2 inhibitor)
CN1CCN(c2nc(-c3ccccn3)nc3ccccc23)CC1	none
CCN(CC)S(=O)(=O)c1cccc(C(=O)N[C@H](C(=O)OCC(N)=O)C(C)C)c1	none
Cc1ccc(C(=O)ON=C2CCN(c3ccc([N+](=O)[O-])cc3)CC2)cc1	PAFAH2 FP inh 77
